Measurements: ChEMBL document CHEMBL3860029, “Maximiscin Induces DNA Damage, Activates DNA Damage Response Pathways, and Has Selective Cytotoxic Activity against a Subtype of Triple-Negative Breast Cancer” (J Nat Prod, 2016)
Active and inactive are the calls of the source. No cut-off for these calls is given here.

What was measured:
[1] = Cytotoxicity against human MDA-MB-453 cells after 48 hrs by SRB assay; type: functional; conditions: MDA-MB-453, 48 h, read-out: LC50 (the source's name)
Method in brief: (§1)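 Cells grown in IMEM with 25 µg/mL gentamicin and 10% FBS at 37°C, 5% CO2, and passaged under 3 months after revival. Sulforhodamine B assay after 48 h of compound exposure, with cell density measured at time of treatment (T0). LC50 (50% cell death vs T0) interpolated by nonlinear regression. At least 3 independent experiments, each concentration in triplicate.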

[2] = Cytotoxicity against human MDA-MB-468 cells after 48 hrs by SRB assay; type: functional; conditions: MDA-MB-468, 48 h, read-out: LC50 (the source's name)
Method in brief: as §1, with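 “RPMI-1640” for “IMEM”, “50” for “25”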

[3] = Cytotoxicity against human HCC70 cells after 48 hrs by SRB assay; type: functional; conditions: HCC70, 48 h, read-out: LC50 (the source's name)
Method in brief: as §1, with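 “RPMI-1640” for “IMEM”, “50” for “25”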

[4] = Cytotoxicity against human MDA-MB-231 cells after 48 hrs by SRB assay; type: functional; conditions: MDA-MB-231, 48 h, read-out: LC50 (the source's name); method in brief: as §1
[5] = Cytotoxicity against human BT549 cells after 48 hrs by SRB assay; type: functional; conditions: BT-549, 48 h, read-out: LC50 (the source's name)
Method in brief: as §1, with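 “RPMI-1640” for “IMEM”, “50” for “25”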

[6] = Selectivity ratio of LC50 for human MDA-MB-453 cells to LC50 for human MDA-MB-468 cells; type: functional
Method in brief: (§2)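 Both LC50s come from 48 h sulforhodamine B assays, with T0 density measured at treatment. LC50 is 50% cell death vs T0, interpolated by nonlinear regression. At least 3 independent experiments, concentrations in triplicate. MDA-MB-468, HCC70 and BT-549 were grown in RPMI-1640. MDA-MB-231 and MDA-MB-453 were grown in IMEM.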

[7] = Cell cycle arrest in human MDA-MB-468 cells assessed as accumulation at G0/G1 phase at 1 to 10 uM after 18 hrs by propidium iodide staining based FACS analysis; type: functional
Method in brief: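 MDA-MB-468 cells (RPMI-1640, 10% FBS, gentamicin) exposed to vehicle (DMSO) or compound for 18 h. Cells harvested and stained with Krishan's reagent (PI). DNA content read on a Muse Cell Analyzer to give phase distribution. n = 3; two-way ANOVA with Dunnett's post-hoc test.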

[8] = molecular target: Cellular tumor antigen p53 (Homo sapiens) (UniProt P04637); assay: Induction of p53 phosphorylation at serine15 in whole cell human MDA-MB-468 cell lysates at 1 uM by antibody microarray assay; type: cell-based; conditions: TDE = time-dependent effect
Chain of Cellular tumor antigen p53 (Homo sapiens) (P04637 whole entry, looked up): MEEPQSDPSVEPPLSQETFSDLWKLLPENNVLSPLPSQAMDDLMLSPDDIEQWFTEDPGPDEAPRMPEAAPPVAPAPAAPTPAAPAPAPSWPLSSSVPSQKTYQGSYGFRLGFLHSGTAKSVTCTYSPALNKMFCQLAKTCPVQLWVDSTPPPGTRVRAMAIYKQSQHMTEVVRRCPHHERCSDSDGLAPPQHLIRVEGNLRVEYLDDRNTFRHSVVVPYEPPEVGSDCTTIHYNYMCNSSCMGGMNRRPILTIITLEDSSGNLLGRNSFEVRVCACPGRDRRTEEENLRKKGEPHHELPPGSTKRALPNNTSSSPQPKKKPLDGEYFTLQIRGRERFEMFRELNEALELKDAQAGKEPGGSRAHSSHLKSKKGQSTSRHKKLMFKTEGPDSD
Method in brief: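 MDA-MB-468 whole-cell lysates, prepared as for immunoblotting after early post-treatment time points, applied to a PathScan intracellular signaling antibody array with fluorescent readout. Near-infrared signals imaged and quantified.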

MDA-MB-468 [9] = assay: Induction of DNA double stranded break in human MDA-MB-468 cells assessed as increase in gamma-H2A.X foci at 1 to 10 uM after 18 hrs by nucblue staining based immunofluorescent microscopic analysis; type: functional, cell-based
Method in brief: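 MDA-MB-468 cells on glass coverslips, adhered overnight, then exposed 18 h. Paraformaldehyde fixation, blocking in 10% bovine calf serum/DPBS 20 min at room temperature, then anti-γ-H2A.X in 1% BSA/0.3% Triton X-100. Detection with Alexa Fluor 594 secondary and NucBlue nuclear counterstain at 60× objective. Two independent experiments, each concentration in duplicate.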

[10] = molecular target: T1, Serine/threonine-protein kinase Chk1 (Homo sapiens) (UniProt O14757); assay: Induction of CHK1 phosphorylation at S345-residue in human MDA-MB-468 cells at 1 uM after 4 hrs by immunoblot analysis; type: cell-based
T1 sequence (whole entry): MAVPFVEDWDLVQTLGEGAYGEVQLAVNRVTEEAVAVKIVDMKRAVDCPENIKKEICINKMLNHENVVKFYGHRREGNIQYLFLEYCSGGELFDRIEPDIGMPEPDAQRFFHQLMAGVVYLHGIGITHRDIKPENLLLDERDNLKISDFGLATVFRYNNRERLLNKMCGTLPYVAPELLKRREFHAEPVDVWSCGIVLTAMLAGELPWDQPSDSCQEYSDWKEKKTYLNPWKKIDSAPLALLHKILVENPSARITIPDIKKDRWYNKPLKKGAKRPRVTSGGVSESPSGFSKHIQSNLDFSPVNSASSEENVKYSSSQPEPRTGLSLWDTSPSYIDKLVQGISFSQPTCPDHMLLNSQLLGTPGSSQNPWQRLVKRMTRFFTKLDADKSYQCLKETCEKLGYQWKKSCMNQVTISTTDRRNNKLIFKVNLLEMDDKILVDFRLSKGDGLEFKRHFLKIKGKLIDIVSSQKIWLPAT
Method in brief: (§3)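 Whole-cell lysates of MDA-MB-468 cells taken after vehicle or compound treatment for the stated times. Lysis buffer held protease inhibitors, PMSF and Na3VO4. Equal protein run on SDS-PAGE, blotted to PVDF and probed for phospho-S345-Chk1, phospho-T68-Chk2 and phospho-S15-p53 alongside total proteins and β-actin. Read by near-infrared fluorescent secondaries.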

MDA-MB-468 [11] = assay: Antitumor activity against human MDA-MB-468 cells xenografted in athymic nude mouse assessed as tumor growth inhibition at 5 mg/kg, ip administered daily for 21 days measured on day 21 post dose relative to control; type: functional, organism-based
Method in brief: (§4)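 Female athymic nude mice implanted s.c. bilaterally in each flank with 2 × 10^6 MDA-MB-468 cells in DPBS plus Matrigel. Dosing began at tumor volume of at least 150 mm3, with 7 or 8 tumors/group. Dose was 5 mg/kg i.p. daily for 21 days in 2.5% DMSO/2.5% Kolliphor EL in DPBS; controls untreated. Mice weighed and examined daily; calipers twice weekly; volume = length × width × height.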

[12] = molecular target: Serine/threonine-protein kinase Chk2 (Homo sapiens) (UniProt O96017); assay: Induction of CHK2 phosphorylation at T68-residue in human MDA-MB-468 cells at 1 uM after 2 hrs by immunoblot analysis; type: cell-based; method in brief: as §3
Chain of Serine/threonine-protein kinase Chk2 (Homo sapiens) (O96017 whole entry): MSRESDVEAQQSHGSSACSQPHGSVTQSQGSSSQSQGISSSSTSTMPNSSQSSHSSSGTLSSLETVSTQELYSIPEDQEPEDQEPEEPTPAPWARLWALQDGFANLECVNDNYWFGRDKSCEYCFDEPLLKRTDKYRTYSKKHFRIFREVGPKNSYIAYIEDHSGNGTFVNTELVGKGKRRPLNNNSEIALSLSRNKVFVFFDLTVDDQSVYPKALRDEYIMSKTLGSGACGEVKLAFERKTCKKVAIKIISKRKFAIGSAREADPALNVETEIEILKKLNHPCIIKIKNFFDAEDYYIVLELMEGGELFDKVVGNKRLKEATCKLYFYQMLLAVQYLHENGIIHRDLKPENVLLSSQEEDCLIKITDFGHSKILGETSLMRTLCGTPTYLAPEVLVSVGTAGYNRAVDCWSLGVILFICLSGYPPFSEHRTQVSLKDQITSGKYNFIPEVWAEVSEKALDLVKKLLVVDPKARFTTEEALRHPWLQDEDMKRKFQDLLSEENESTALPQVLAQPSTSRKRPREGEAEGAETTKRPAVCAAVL

Mus musculus = assay: Toxicity in athymic nude mouse xenografted with human MDA-MB-468 cells assessed as weight loss at 5 mg/kg, ip administered daily for 21 days […] relative to control; type: organism-based; conditions: in vivo, 504 h; method in brief: as §4
[13] = molecular target: Cellular tumor antigen p53 (Homo sapiens) (UniProt P04637); assay: Induction of p53 phosphorylation at serine15 in human MDA-MB-468 cells after 2 hrs at 1 uM by immunoblot analysis; type: cell-based; method in brief: as §3
BT-549 = assay: Selectivity ratio of LC50 for human BT549 cells to LC50 for human MDA-MB-468 cells; type: functional; method in brief: as §2
HCC70 = assay: Selectivity ratio of LC50 for human HCC70 cells to LC50 for human MDA-MB-468 cells; type: functional; method in brief: as §2
[14] = Selectivity ratio of LC50 for human MDA-MB-231 cells to LC50 for human MDA-MB-468 cells; type: functional; method in brief: as §2

`CC(=O)O[C@H]1C(=O)[C@@]2(C)[C@H]([C@H](OC(=O)c3ccccc3)[C@]3(O)C[C@H](OC(=O)[C@H](O)[C@@H](NC(=O)c4ccccc4)c4ccccc4)C(C)=C1C3(C)C)[C@]1(OC(C)=O)CO[C@@H]1C[C@@H]2O` [PACLITAXEL] gave a CC50 [1] of 8.2 nM, a CC50 [2] of 9.8 nM and a CC50 [3] of over 31.2 nM. It also gave a CC50 [4] of over 62.5 nM and a CC50 [5] of 18 nM.

With `C=C[C@@H]1C[C@H](C)C[C@H](C)[C@H]1c1c(O)ccn(O[C@@H]2C(C(=O)OC)=C[C@@H](O)[C@@H](O)[C@H]2O)c1=O` the CC50 [1] was 15000 nM, the RatioLC50 [6] was 25 - 100 and the CC50 [2] was 600 nM. The Activity [7] was “Active”, the Activity [8] was “Tde” and the Activity (MDA-MB-468 [9]) was “Dose-dependent effect”. The CC50 [3] was 39000 nM, the Activity [10] was “Active” and the TGI (MDA-MB-468 [11]) was “Active”. For the same compound, the Activity [12] was “Active”, the Activity (Mus musculus) was 12% and the Activity [13] was “Active”. For the same compound, the RatioLC50 (BT-549) was 25 - 100, the CC50 [4] was 60000 nM and the CC50 [5] was 15000 nM. The RatioLC50 (HCC70) was 25 - 100 and the RatioLC50 [14] was 25 - 100.
